Laboratory results published in ChEMBL document CHEMBL1158534, “Antimicrobial activity of tryptanthrins in Escherichia coli” (J Med Chem, 2010).
Converted amounts (≈) assume the structure as drawn. The source made the active and inactive calls. The rule behind the calls is not given here.

Columns and labels:
[1] = tested on: Escherichia coli; assay: Antibacterial activity against Escherichia coli AS19 after 4 hrs; type: functional; settings: AS19, 4 h
[2] = tested on: Escherichia coli; assay: Mutagenic activity in Escherichia coli assessed as induction of frame shift mutation
[3] = tested on: Escherichia coli; assay: Antibacterial activity against Escherichia coli AS19 at 1 ug/ml after 4 hrs; type: functional, organism-based
[4] = tested on: Escherichia coli; assay: Antibacterial activity against Escherichia coli AS19 at 10 ug/ml after 3 days in presence of M9 buffer; type: functional, organism-based
Procedure, shortened: (§1)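 Overnight LB culture of AS19 (pBRF14C) diluted to 10⁵-10⁶ cells/mL in M9 buffer (NH4Cl, Na2HPO4, KH2PO4); tryptanthrins at final 0.05-10 μg/mL (0.2-40 μM), 37 °C up to 72 h. Samples at ~12 h intervals plated on LB + ampicillin, counted after 24 h; surviving fraction relative to untreated M9 cells; duplicate samples, 4-8 repetitions.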

[5] = tested on: Escherichia coli; assay: Antibacterial activity against Escherichia coli AS19 at 0.01 ug/ml; type: functional, organism-based
[6] = tested on: Escherichia coli; assay: Antibacterial activity against Escherichia coli AS19 assessed as cell viability at 10 ug/ml after 20 to 24 hrs; type: functional
Procedure, shortened: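 LB growth assay with AS19 (pBRF14C) at 37 °C with shaking; after 20-24 h exposure, dilutions in M9 buffer plated (200-400 cells) on LB + 30 μg/mL ampicillin, colonies counted after 24 h at 37 °C; viability = treated cells/mL divided by untreated cells/mL.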

[7] = tested on: Escherichia coli; assay: Antibacterial activity against Escherichia coli AS19 assessed as growth inhibition at 10 ug/ml after 4 hrs; type: functional, organism-based
[8] = tested on: Escherichia coli; assay: Antibacterial activity against Escherichia coli AS19 at 0.1 ug/ml; type: functional, organism-based
[9] = tested on: Escherichia coli; assay: Antibacterial activity against Escherichia coli AS19 at 2.5 to 20 ug/ml after 4 hrs; type: functional, organism-based
[10] = tested on: Escherichia coli; assay: Antibacterial activity against Escherichia coli AS19 at 0.4 ug/ml after 3 days in presence of M9 buffer; type: functional, organism-based; procedure, shortened: as §1
[11] = tested on: Escherichia coli; assay: Antibacterial activity against Escherichia coli AS19 in presence of 360 nm light; type: functional, organism-based
[12] = tested on: Escherichia coli; assay: Antibacterial activity against Escherichia coli AS19 at 0.6 to 2 ug/ml; type: functional, organism-based
[13] = tested on: Escherichia coli; assay: Antibacterial activity against Escherichia coli AS19 at 0.5 to 10 ug/ml after 3 days in presence of M9 buffer; type: functional, organism-based; settings: 0.05 to 10 ug/ml, in the assay text read “0.05 to 10 ug/ml” for “0.5 to 10 ug/ml”; procedure, shortened: as §1
[14] = target: T1, DNA topoisomerase 1 (Homo sapiens) (UniProt P11387); assay: Inhibition of human topoisomerase 1-mediated relaxation of circular DNA
T1 sequence (whole entry): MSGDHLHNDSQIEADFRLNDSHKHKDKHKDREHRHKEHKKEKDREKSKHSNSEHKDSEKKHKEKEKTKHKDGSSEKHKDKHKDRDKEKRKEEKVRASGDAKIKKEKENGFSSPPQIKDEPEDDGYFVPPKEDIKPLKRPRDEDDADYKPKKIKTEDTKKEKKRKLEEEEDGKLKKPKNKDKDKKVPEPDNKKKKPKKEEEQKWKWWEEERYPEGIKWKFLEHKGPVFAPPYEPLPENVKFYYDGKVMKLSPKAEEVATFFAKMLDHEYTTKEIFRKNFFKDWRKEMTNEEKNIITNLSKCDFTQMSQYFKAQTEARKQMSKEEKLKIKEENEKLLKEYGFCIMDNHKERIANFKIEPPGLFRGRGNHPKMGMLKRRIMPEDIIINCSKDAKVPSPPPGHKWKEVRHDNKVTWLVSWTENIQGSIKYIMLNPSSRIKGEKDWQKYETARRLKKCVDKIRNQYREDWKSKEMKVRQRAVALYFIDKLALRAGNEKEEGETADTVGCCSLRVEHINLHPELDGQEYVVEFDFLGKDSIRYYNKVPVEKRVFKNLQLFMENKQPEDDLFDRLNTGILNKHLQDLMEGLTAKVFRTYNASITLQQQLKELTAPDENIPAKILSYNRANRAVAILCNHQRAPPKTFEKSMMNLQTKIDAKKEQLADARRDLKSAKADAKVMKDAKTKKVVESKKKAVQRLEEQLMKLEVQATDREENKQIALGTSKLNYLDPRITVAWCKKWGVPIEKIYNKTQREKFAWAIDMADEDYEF
Procedure, shortened: (§2)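 Relaxation assay: 0.25 μg pGEM-3Z (2743 bp, CsCl-purified) with 1 U human topoisomerase I in 10 mM Tris pH 7.9, 150 mM NaCl, 0.1 mM spermidine, 5% glycerol, tryptanthrin 10-100 μg/mL, 2 h 37 °C (or pre-relaxed 1 h, then drug 1-2 h). Stopped with sarkosyl; 1.5% agarose ± 2 μg/mL chloroquine, 50 V 3-4 h, ethidium stain; drugs bound = (Ldrug−Lo)×360°/28°.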

[15] = target: T1, DNA topoisomerase 1 (Homo sapiens); assay: Inhibition of human topoisomerase 1-mediated relaxation of circular DNA at 100 ug/ml; procedure, shortened: as §2

SMILES	GI50 [1]	Activity [4]	growth inhibition (GI) [7]	Activity [11]	also measured
O=C1c2cc(F)ccc2-n2c1nc1ncccc1c2=O	0.6 µg/mL (≈ 2.25 µM)	Active	Active		fold change (FC) [2]: 4; Activity [3]: Active; Activity [5]: inactive; Activity [6]: 15%; Activity [8]: inactive; Activity [9]: Active
O=C1c2cc(F)ccc2-n2c1nc1ccccc1c2=O					Activity [10]: Active
O=c1c2ccccc2nc2n1-c1ccc(F)cc1/C2=N\O		Active		inactive	
O=C1c2ccccc2-n2c1nc1nccnc1c2=O	1.5 µg/mL (≈ 5.99 µM)	Active	Active	Active	Activity [12]: Active
O=c1c2cccnc2nc2n1-c1ccccc1/C2=N\O				inactive	
O=C1c2ccccc2-n2c1nc1ccccc1c2=O [TRYPTANTHRIN]	2.25 µg/mL (≈ 9.06 µM)		Active		
O=C1c2cc(Br)ccc2-n2c1nc1ccccc1c2=O					Activity [10]: Active
O=C1c2ccccc2-n2c1nc1ncccc1c2=O	1.3 µg/mL (≈ 5.22 µM)	Active	Active		fold change (FC) [2]: 22; Activity [13]: Active; inhibition [14]: inactive
O=C1c2cc([N+](=O)[O-])ccc2-n2c1nc1ccccc1c2=O	0.6 µg/mL (≈ 2.05 µM)		Active		inhibition [15]: inactive
O=Nc1c2ccccc2n2c(O)c3ccccc3nc12				inactive	
